Assays:
Parameters in all cases: dose 5 mg/kg, dosed compound name [14C]CS-1036, route oral
Conditions in all cases: in vivo
[1] = tested on: Spleen; assay: Drug uptake in albino F344/DuCrlCrlj rat spleen at 5 mg/kg, po after 4 hrs by liquid scintillation counting; format: ADME, organism-based
[2] = tested on: Adrenal gland; assay: Drug uptake in albino F344/DuCrlCrlj rat adrenal gland at 5 mg/kg, po after 4 hrs by liquid scintillation counting; format: ADME, organism-based
[3] = Drug uptake in albino F344/DuCrlCrlj rat skeletal muscle at 5 mg/kg, po after 8 hrs by liquid scintillation counting; format: ADME, organism-based, Muscle tissue
[4] = tested on: Small intestine; assay: Drug uptake in albino F344/DuCrlCrlj rat small intestine assessed as ng equivalent of CS-1036 at 5 mg/kg, po after 336 hrs by liquid scintillation counting; format: ADME, organism-based
[5] = tested on: Kidney; assay: Drug uptake in albino F344/DuCrlCrlj rat kidney at 5 mg/kg, po after 336 hrs by liquid scintillation counting; format: ADME, organism-based
[6] = tested on: Small intestine; assay: Drug uptake in albino F344/DuCrlCrlj rat small intestine assessed as ng equivalent of CS-1036 at 5 mg/kg, po after 4 hrs by liquid scintillation counting; format: ADME, organism-based
[7] = tested on: Liver; assay: Drug uptake in albino F344/DuCrlCrlj rat liver assessed as ng equivalent of CS-1036 at 5 mg/kg, po after 1 hr by liquid scintillation counting; format: ADME, organism-based
[8] = Drug uptake in albino F344/DuCrlCrlj rat fat assessed as ng equivalent of CS-1036 at 5 mg/kg, po after 8 hrs by liquid scintillation counting; format: ADME, organism-based, Adipose tissue
Outline: (§1)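 Male F344/DuCrlCrlj rats (bought at 7 weeks, acclimatized 5–6 days; 159–167 g; n = 3 per time point) received a single oral dose of [14C]CS-1036 at 5 mg/kg. White adipose tissue was collected after abdominal aortic bleeding at 1, 4, 8, 24, 72, 168 or 336 h. Samples were counted by LSC with external-standard efficiency correction. Results were converted to ng equivalents per g from specific activity and sample weight.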

[9] = tested on: Small intestine; assay: Drug uptake in albino F344/DuCrlCrlj rat small intestine at 5 mg/kg, po after 4 hrs by liquid scintillation counting; format: ADME, organism-based
[10] = tested on: Kidney; assay: Drug uptake in albino F344/DuCrlCrlj rat kidney at 5 mg/kg, po after 168 hrs by liquid scintillation counting; format: ADME, organism-based
[11] = tested on: Aorta; assay: Drug uptake in albino F344/DuCrlCrlj rat aorta assessed as ng equivalent of CS-1036 at 5 mg/kg, po after 72 hrs by liquid scintillation counting; format: ADME, organism-based
[12] = tested on: Harderian gland; assay: Drug uptake in albino F344/DuCrlCrlj rat harderian gland assessed as ng equivalent of CS-1036 at 5 mg/kg, po after 1 hr by liquid scintillation counting; format: ADME, organism-based
[13] = tested on: Small intestine; assay: Drug uptake in albino F344/DuCrlCrlj rat small intestine assessed as ng equivalent of CS-1036 at 5 mg/kg, po after 72 hrs by liquid scintillation counting; format: ADME, organism-based
[14] = Drug uptake in albino F344/DuCrlCrlj rat trachea assessed as ng equivalent of CS-1036 at 5 mg/kg, po after 8 hrs by liquid scintillation counting; format: ADME, organism-based
[15] = tested on: Heart; assay: Drug uptake in albino F344/DuCrlCrlj rat heart at 5 mg/kg, po after 336 hrs by liquid scintillation counting; format: ADME, organism-based
[16] = tested on: Heart; assay: Drug uptake in albino F344/DuCrlCrlj rat heart at 5 mg/kg, po after 168 hrs by liquid scintillation counting; format: ADME, organism-based
[17] = Drug uptake in albino F344/DuCrlCrlj rat bone marrow assessed as ng equivalent of CS-1036 at 5 mg/kg, po after 1 hr by liquid scintillation counting; format: ADME, organism-based
[18] = tested on: Pancreas; assay: Drug uptake in albino F344/DuCrlCrlj rat pancreas at 5 mg/kg, po after 72 hrs by liquid scintillation counting; format: ADME, organism-based
[19] = tested on: Large intestine; assay: Drug uptake in albino F344/DuCrlCrlj rat large intestine assessed as ng equivalent of CS-1036 at 5 mg/kg, po after 8 hrs by liquid scintillation counting; format: ADME, organism-based
[20] = tested on: Plasma; assay: Drug uptake in albino F344/DuCrlCrlj rat plasma at 5 mg/kg, po after 168 hrs by liquid scintillation counting; format: ADME, organism-based
[21] = Drug uptake in albino F344/DuCrlCrlj rat pituitary gland at 5 mg/kg, po after 72 hrs by liquid scintillation counting; format: ADME, organism-based
[22] = tested on: Zone of skin; assay: Drug uptake in albino F344/DuCrlCrlj rat skin assessed as ng equivalent of CS-1036 at 5 mg/kg, po after 72 hrs by liquid scintillation counting; format: ADME, organism-based
[23] = tested on: Cerebrum; assay: Drug uptake in albino F344/DuCrlCrlj rat cerebrum assessed as ng equivalent of CS-1036 at 5 mg/kg, po after 336 hrs by liquid scintillation counting; format: ADME, organism-based
Outline: (§2)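 Single oral [14C]CS-1036 at 5 mg/kg was given to male rats (159–167 g; n = 3). Cerebrum was collected after aortic bleeding at 1, 4, 8, 24, 72, 168 or 336 h, weighed, and homogenized in 2 volumes of saline. A 0.5 ml aliquot was solubilized in Soluene-350 and counted by LSC with external-standard correction. Results are in ng equivalent/g tissue from specific activity and sample weight.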

[24] = tested on: Stomach; assay: Drug uptake in albino F344/DuCrlCrlj rat stomach at 5 mg/kg, po after 168 hrs by liquid scintillation counting; format: ADME, organism-based
[25] = tested on: Large intestine; assay: Drug uptake in albino F344/DuCrlCrlj rat large intestine at 5 mg/kg, po after 336 hrs by liquid scintillation counting; format: ADME, organism-based
[26] = tested on: Cerebellum; assay: Drug uptake in albino F344/DuCrlCrlj rat cerebellum at 5 mg/kg, po after 72 hrs by liquid scintillation counting; format: ADME, organism-based
[27] = tested on: Heart; assay: Drug uptake in albino F344/DuCrlCrlj rat heart at 5 mg/kg, po after 72 hrs by liquid scintillation counting; format: ADME, organism-based
[28] = tested on: Adrenal gland; assay: Drug uptake in albino F344/DuCrlCrlj rat adrenal gland assessed as ng equivalent of CS-1036 at 5 mg/kg, po after 24 hrs by liquid scintillation counting; format: ADME, organism-based
[29] = tested on: Aorta; assay: Drug uptake in albino F344/DuCrlCrlj rat aorta at 5 mg/kg, po after 168 hrs by liquid scintillation counting; format: ADME, organism-based
[30] = tested on: Cerebrum; assay: Drug uptake in albino F344/DuCrlCrlj rat cerebrum at 5 mg/kg, po after 336 hrs by liquid scintillation counting; format: ADME, organism-based; outline: as §2
[31] = Drug uptake in albino F344/DuCrlCrlj rat fat assessed as ng equivalent of CS-1036 at 5 mg/kg, po after 1 hr by liquid scintillation counting; format: ADME, organism-based, Adipose tissue; outline: as §1
[32] = Drug uptake in albino F344/DuCrlCrlj rat eyeball assessed as ng equivalent of CS-1036 at 5 mg/kg, po after 72 hrs by liquid scintillation counting; format: ADME, organism-based
[33] = Drug uptake in albino F344/DuCrlCrlj rat skeletal muscle assessed as ng equivalent of CS-1036 at 5 mg/kg, po after 168 hrs by liquid scintillation counting; format: ADME, organism-based, Muscle tissue
[34] = tested on: Pancreas; assay: Drug uptake in albino F344/DuCrlCrlj rat pancreas assessed as ng equivalent of CS-1036 at 5 mg/kg, po after 24 hrs by liquid scintillation counting; format: ADME, organism-based
[35] = tested on: Spleen; assay: Drug uptake in albino F344/DuCrlCrlj rat spleen assessed as ng equivalent of CS-1036 at 5 mg/kg, po after 4 hrs by liquid scintillation counting; format: ADME, organism-based

Radiolabel recovery [1]: 35.1 ngequiv/g
Radiolabel recovery [2]: 33.3 ngequiv/g
Radiolabel recovery [3]: 32.2 ngequiv/g
Radiolabel recovery [4]: 1.92 ngequiv/g
Radiolabel recovery [5]: 12 ngequiv/g
Radiolabel recovery [6]: 903 ngequiv/g
Radiolabel recovery [7]: 60 ngequiv/g
Radiolabel recovery [8]: 4.6 ngequiv/g
Radiolabel recovery [9]: 965 ngequiv/g
Radiolabel recovery [10]: 27 ngequiv/g
Radiolabel recovery [11]: 16.1 ngequiv/g
Radiolabel recovery [12]: 4.3 ngequiv/g
Radiolabel recovery [13]: 16.2 ngequiv/g
Radiolabel recovery [14]: 17.8 ngequiv/g
Radiolabel recovery [15]: 7.28 ngequiv/g
Radiolabel recovery [16]: 13.8 ngequiv/g
Radiolabel recovery [17]: 4.6 ngequiv/g
Radiolabel recovery [18]: 186 ngequiv/g
Radiolabel recovery [19]: 8000 ngequiv/g
Radiolabel recovery [20]: 3.57 ngequiv/ml
Radiolabel recovery [21]: 22.1 ngequiv/g
Radiolabel recovery [22]: 48.7 ngequiv/g
Radiolabel recovery [23]: 2.36 ngequiv/g
Radiolabel recovery [24]: 23.9 ngequiv/g
Radiolabel recovery [25]: 9.86 ngequiv/g
Radiolabel recovery [26]: 9.8 ngequiv/g
Radiolabel recovery [27]: 27.5 ngequiv/g
Radiolabel recovery [28]: 20.2 ngequiv/g
Radiolabel recovery [29]: 18.1 ngequiv/g
Radiolabel recovery [30]: 4.88 ngequiv/g
Radiolabel recovery [31]: 1.53 ngequiv/g
Radiolabel recovery [32]: 1.72 ngequiv/g
Radiolabel recovery [33]: 4.5 ngequiv/g
Radiolabel recovery [34]: 25 ngequiv/g
Radiolabel recovery [35]: 6.3 ngequiv/g
Structure (SMILES): C[C@H]1O[C@@H](O[C@H]2[C@H](O)[C@@H](O)[C@@H](O[14C@H]3[14C@H](O)[14CH2]N[14C@@H]3[14CH2]O)O[C@@H]2CO)[C@H](O)[C@@H](O)[C@@H]1O

— ChEMBL document CHEMBL3526002, “Tissue distribution and identification of radioactivity components at elimination phase after oral administration of [¹⁴C]CS-1036, an α-amylase inhibitor, to rats” (Drug Metab Dispos, 2013)
